Measurements: article PMC3040411 (Bioorganic & medicinal chemistry letters, 2010)

What was measured:
LPA2 GPCR = conditions: cited from earlier work
LPA1 GPCR = conditions: cited from earlier work
LPA5 = LPA5 (Homo sapiens, UniProt Q9H1C0); experiment: LPA5-mediated calcium mobilization in B103 cells stably expressing LPA5; format: cell-based; conditions: concentrations above 1 μM, p < 0.05
Recombinant ATX = Recombinant ATX (Homo sapiens, UniProt Q13822); format: biochemical; conditions: for Mechanism of ATX inhibition: assigned by lowest averaged percent residuals of curve fitting
Summary of the method: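 Recombinant autotaxin ([…]) with test compound at various concentrations, in pH 8.0 Tris-HCl 50 mM buffer with NaCl 140 mM, KCl 3 mM, MgCl2 and CaCl2 1 mM each, and fatty-acid-free BSA 15 μM; LPA 18:1 as positive control. Fluorescence (ex 485/em 538 nm) read at start and after 2 h, 37 °C; activity as percent of vehicle, triplicate wells. For mechanism, FS-3 varied 0.3–20 μM at three inhibitor levels; competitive, uncompetitive, mixed and non-competitive models fitted simultaneously to give Ki.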

Sequence of LPA5 (Q9H1C0 whole entry, species assumed): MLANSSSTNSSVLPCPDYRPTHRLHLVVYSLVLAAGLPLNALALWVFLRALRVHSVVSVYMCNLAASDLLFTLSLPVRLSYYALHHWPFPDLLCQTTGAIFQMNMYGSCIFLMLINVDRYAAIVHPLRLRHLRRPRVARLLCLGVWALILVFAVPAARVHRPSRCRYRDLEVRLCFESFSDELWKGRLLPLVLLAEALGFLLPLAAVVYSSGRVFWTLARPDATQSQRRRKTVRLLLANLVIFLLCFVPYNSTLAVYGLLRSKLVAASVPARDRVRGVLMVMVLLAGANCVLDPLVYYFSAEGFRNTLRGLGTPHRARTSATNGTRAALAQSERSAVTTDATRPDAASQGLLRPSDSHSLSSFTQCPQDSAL

Row | Efficacy for LPA5-mediated calcium mobilization compared with R-3-CCPA (LPA5) | Mechanism of ATX inhibition (Recombinant ATX) | Potency in ATX inhibition relative to S-3-CCPA (Recombinant ATX; FS-3 1 μM, 2 hours at 37 °C) | Compound | LPA2 GPCR activation (LPA2 GPCR) | LPA1 GPCR activation (LPA1 GPCR)
1 | – | – | – | 1-acyl-2,3-glycerophosphate [CPA] | weak agonist | weak agonist
2 | significantly higher | mixed mode | – | CCCCCCCCCCCCCCCCCC(=O)OC[C@@H]1CCP(=O)([O-])O1.[Na+] [S-3-CCPA] | – | –
3 | – | mixed mode | approximately 2 fold | CCCCCCCCCCCCCCCCCC(=O)OC[C@H]1CCP(=O)([O-])O1.[Na+] [R-3-CCPA] | – | –
